Measurements published in ChEMBL document CHEMBL4229550, “An antimycobacterial pleuromutilin analogue effective against dormant bacilli” (Bioorg Med Chem, 2018).
Converted amounts (≈) assume the structure as drawn. The source made the active and inactive calls. No cut-off for these calls is given here.

Tests used:
[1] = system: Streptococcus salivarius; test: Antibacterial activity against Streptococcus salivarius […] incubated for 24 hrs under aerobic condition by MABA; assay type: functional; conditions: read-out: MIC100
Outline: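 Resazurin was then added from a 0.08% stock for 1 h. MIC100 was the lowest concentration where the dye stayed blue (pink means growth). Absorbance was also read at 570 and 600 nm.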

[2] = system: Enterococcus faecalis; test: Antibacterial activity against Enterococcus faecalis ATCC 349 incubated for 24 hrs under aerobic condition by MABA; assay type: functional; conditions: ATCC 349, 24 h, read-out: MIC100
Outline: (§1)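 Mid-log cultures at OD 0.5 were exposed to serial dilutions under aerobic conditions at 37 °C for 24 h. Resazurin was then added from a 0.08% stock for 1 h. MIC100 was the lowest concentration where the dye stayed blue (pink means growth). Absorbance was also read at 570 and 600 nm.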

[3] = system: Enterococcus faecalis; test: Antibacterial activity against Enterococcus faecalis ATCC 19433 incubated for 24 hrs under aerobic condition by MABA; assay type: functional; conditions: ATCC 19433, 24 h, read-out: MIC100; outline: as §1
[4] = Apparent permeability from apical to basolateral side in human Caco2 cells at 10 uM after 2 hrs by LC-MS/MS analysis; assay type: ADME, cell-based; conditions: caco-2, 2 h
[5] = Half life in Sprague-Dawley rat liver microsomes at 500 ng/ml preincubated for 5 mins followed by NADPH addition by C-MS/MS analysis; assay type: ADME, microsome
[6] = Cmax in Balb/c mouse at 3 mg/kg, iv; assay type: ADME, organism-based; set-up: dose 3 mg/kg, route intravenous; conditions: in vivo
Outline: (§2)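 Single IV dose of 3 mg/kg in BALB/c mice (n = 3). Serum concentration-time data were used to derive t1/2, Cmax and AUC over 0–24 h and to infinity.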

[7] = system: Escherichia coli; test: Inhibition of protein translation/transcription in Escherichia coli S30 cell extract at 0.5 ug/ml using circular DNA with pBESTluc after 60 mins by luciferase reporter gene assay; assay type: functional
Outline: (§3)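 Coupled transcription/translation used E. coli S30 extract, amino acid mix and premix, with the pBESTluc template carrying firefly luciferase under the tac promoter. Compounds were added in DMSO and reactions were started with DNA. Incubation was 60 min at 37 °C, stopped on ice, and luciferase was read after adding assay substrate.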

[8] = system: Enterococcus faecalis; test: Bactericidal activity against Enterococcus faecalis ATCC 19433 incubated for 24 hrs under aerobic condition by MABA; assay type: functional; conditions: ATCC 19433, 24 h
[9] = system: Bacillus subtilis; test: Bactericidal activity against Bacillus subtilis ATCC 6051 incubated for 24 hrs under aerobic condition by MABA; assay type: functional; conditions: ATCC 6051, 24 h
[10] = system: Vero; test: Cytotoxicity against African green monkey Vero cells assessed as reduction in cell viability after 72 hrs by MTT assay; assay type: cell-based; conditions: Chlorocebus sabaeus
Outline: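 Vero cells were grown in complete EMEM with 10% FBS and exposed for 72 h to 0.78–200 µg/mL. The medium was then swapped for phenol-red-free EMEM and MTT was added. Formazan absorbance was read at 570 nm to give IC50.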

[11] = system: Staphylococcus aureus; test: Antibacterial activity against Staphylococcus aureus BAA 1683 incubated for 24 hrs under aerobic condition by MABA; assay type: functional; conditions: BAA 1683, 24 h, read-out: MIC100; outline: as §1
[12] = system: Staphylococcus aureus; test: Antibacterial activity against Staphylococcus aureus ATCC 25923 incubated for 24 hrs under aerobic condition by MABA; assay type: functional; conditions: ATCC 25923, 24 h, read-out: MIC100; outline: as §1
[13] = system: Staphylococcus aureus; test: Bactericidal activity against Staphylococcus aureus ATCC 25923 incubated for 24 hrs under aerobic condition by MABA; assay type: functional; conditions: ATCC 25923, 24 h
[14] = system: Mus musculus; test: Toxicity in po dosed Balb/c mouse assessed as effect on health measured for 7 days; assay type: organism-based; conditions: in vivo, 168 h
[15] = AUC (0 to 24 hrs) in Balb/c mouse serum at 30 mg/kg, po; assay type: ADME, organism-based; set-up: time < 24 hr, dose 30 mg/kg, route oral
Outline: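 Single oral dose of 30 mg/kg in BALB/c mice (n = 6). Serum PK parameters were t1/2, tmax, Cmax and AUC over 0–24 h and to infinity. Oral bioavailability F was calculated against the 3 mg/kg IV dose.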

[16] = system: Staphylococcus aureus; test: Bactericidal activity against Staphylococcus aureus BAA 1683 incubated for 24 hrs under aerobic condition by MABA; assay type: functional; conditions: BAA 1683, 24 h
[17] = system: Mycobacterium tuberculosis; test: Antibacterial activity against Mycobacterium tuberculosis Erdman infected in Balb/c mouse assessed as reduction in bacterial load in lungs at 100 mg/kg, po for 3 weeks starting from 10 days post infection measured on day 21 post infection; assay type: functional, Erdman = ATCC 35801
Outline: (§4)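 Female BALB/c mice, 7–8 weeks old, are aerosol-infected with Mtb Erdman. From day 10 they receive oral gavage in water for three weeks, in groups of 5. Lungs and spleens are harvested at day 21 post-infection and plated for CFU. Efficacy is the log10 reduction in lung burden versus untreated (vehicle) controls.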

[18] = system: Mycobacterium tuberculosis; test: Antibacterial activity against Mycobacterium tuberculosis Erdman infected in Balb/c mouse assessed as reduction in bacterial load in lungs at 50 mg/kg, po for 3 weeks starting from 10 days post infection measured on day 21 post infection; assay type: functional, Erdman = ATCC 35801; outline: as §4
[19] = system: Mus musculus; test: AUC (0 to 24 hrs) in Balb/c mouse at 3 mg/kg, iv; assay type: ADME, organism-based; set-up: time < 24 hr, dose 3 mg/kg, route intravenous; conditions: in vivo; outline: as §2
[20] = system: Escherichia coli; test: Bactericidal activity against Escherichia coli ATCC 10798 incubated for 24 hrs under aerobic condition by MABA; assay type: functional; conditions: ATCC 10798, 24 h
[21] = system: Mycobacterium tuberculosis; test: Bactericidal activity against replicating Mycobacterium tuberculosis H37Rv incubated for 15 days under aerobic condition by MABA; assay type: functional; conditions: 360 h
Outline: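 Mtb H37Rv grown in 7H9/OADC at 37 °C with shaking to OD600 0.5. The 0.5-OD culture is exposed aerobically to serial dilutions for 15 days at 37 °C. Resazurin (0.02% stock) is then added for 4 h at 37 °C with shaking.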

[22] = AUC (0 to 24 hrs) in Balb/c mouse lung at 30 mg/kg, po; assay type: ADME, organism-based; set-up: dose 30 mg/kg, time < 24 hr, route oral; conditions: in vivo
[23] = system: Klebsiella pneumoniae; test: Antibacterial activity against Klebsiella pneumoniae ATCC 12019 incubated for 24 hrs under aerobic condition by MABA; assay type: functional; conditions: ATCC 12019, 24 h, read-out: MIC100; outline: as §1
[24] = system: Escherichia coli; test: Inhibition of protein translation/transcription in Escherichia coli S30 cell extract at 0.1 ug/ml using circular DNA with pBESTluc after 60 mins by luciferase reporter gene assay; assay type: functional; outline: as §3
[25] = system: Mycobacterium tuberculosis; test: Bactericidal activity against Mycobacterium tuberculosis H37Rv at 2 times MIC measured every 24 hrs up to 12 days by time kill assay relative to control; assay type: functional
Outline: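 Mid-log H37Rv (OD 0.5) is diluted to OD 0.25 and exposed at MIC, 2×MIC or 4×MIC. Every 24 h cultures are diluted 10- to 10,000-fold and plated on 7H10/OADC agar. Plates are incubated 15 days at 37 °C before colony counts.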

[26] = Half life in Balb/c mouse serum at 30 mg/kg, po; assay type: ADME, organism-based
Outline: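 Single 30 mg/kg oral dose in six BALB/c mice; serum half-life and tmax are derived from the concentration–time profile.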

[27] = system: Enterococcus faecalis; test: Bactericidal activity against Enterococcus faecalis ATCC 349 incubated for 24 hrs under aerobic condition by MABA; assay type: functional; conditions: ATCC 349, 24 h
[28] = system: Staphylococcus aureus; test: Bactericidal activity against Staphylococcus aureus BAA 2094 incubated for 24 hrs under aerobic condition by MABA; assay type: functional; conditions: BAA 2094, 24 h
[29] = system: Klebsiella pneumoniae; test: Bactericidal activity against Klebsiella pneumoniae ATCC 12019 incubated for 24 hrs under aerobic condition by MABA; assay type: functional; conditions: ATCC 12019, 24 h

## CC[C@]1(C)C[C@@H](OC(=O)CSC(C)(C)CNC(=O)[C@H](N)CC(C)C)[C@]2(C)[C@H](C)CC[C@]3(CC[C@@H](O)[C@H]32)[C@@H](C)[C@@H]1O
[1]
  MIC: 6.25 µg/mL (≈ 10.7 µM)
[2]
  MIC: > 25 µg/mL
[3]
  MIC: 6.25 µg/mL (≈ 10.7 µM)
[4]
  Papp: 3.39 ×10⁻⁶ cm/s
[5]
  t1/2: > 1 h
[6]
  Cmax: 1910 ng/mL
[7]
  inhibition: Active
[8]
  MBC: 12.5 µg/mL (≈ 21.4 µM)
[9]
  MBC: > 25 µg/mL
[10]
  IC50: 25 µg/mL (≈ 42.9 µM)
[11]
  MIC: > 25 µg/mL
[12]
  MIC: > 25 µg/mL
[13]
  MBC: > 25 µg/mL
[14]
  MTD: > 200 mg/kg
[15]
  AUC(0-t) at 24 h: 2500 ng·h/mL
[16]
  MBC: > 25 µg/mL
[17]
  log(activity): 0.2
[18]
  log(activity): 0.03
[19]
  AUC: 993 ng·h/mL
[20]
  MBC: > 25 µg/mL
[21]
  MBC: 0.83 µg/mL (≈ 1.42 µM)
[22]
  AUC: 66281 ng·h/g
[23]
  MIC: 12.5 µg/mL (≈ 21.4 µM)
[24]
  inhibition: Active
[25]
  Activity: 100%
[26]
  half-life: 10.5 h
[27]
  MBC: > 25 µg/mL
[28]
  MBC: > 25 µg/mL
[29]
  MBC: 25 µg/mL (≈ 42.9 µM)
